A word on the MIC: it is the smallest concentration in the dilution series that meets the test's criterion for growth inhibition.

Values after ≈ are worked out from the molar mass of the structure shown. A value given as a limit tells only on which side of the number the result lay.

These results are taken from ChEMBL document CHEMBL5331111, “Synthetic Biology Facilitates Semisynthetic Development of Type V Glycopeptide Antibiotics Targeting Vancomycin-Resistant Enterococcus” (J Med Chem, 2023).

Common to all, as to format: functional
In assay [1] the test system is Staphylococcus aureus. The experiment in a line: Antibacterial activity against Staphylococcus aureus ATCC 33591 assessed as reduction in bacterial growth by Mueller-Hinton broth based assay. The essentials: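 Broth MIC by standard procedure in Mueller-Hinton broth, for both B. subtilis 168 and S. aureus ATCC 33591.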
Assay [2] deals with Mycolicibacterium smegmatis. The assay is described as follows: Antimycobacterial activity against Mycobacterium smegmatis MC2 155 assessed as inhibition of bacterial growth measured after 2 days by resazurin dye based analysis. The conditions noted are these: MC2 155, 48 h, time 2 day. A digest of the protocol:
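Strains grown in 7H9 broth with 0.2% glycerol, 10% OADC and 0.05% Tween-80. Inoculum was about 5 × 10^5 CFU/mL, checked by plating on 7H10/OADC agar to be 3–8 × 10^5. Read at 2 days for M. smegmatis and 7 days for M. tuberculosis H37Ra, M. bovis and M. avium. Resazurin 30 μg/mL was then added for one further day. Values are averages of at least two experiments.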
On the technique in general: The colour change of resazurin is a common sign of viable cells or microbes.

The test system of assay [3] is Enterococcus faecalis. The experiment in a line: Antibacterial activity against vancomycin-resistant Enterococcus faecalis ATCC 51299 assessed as inhibition of bacterial growth by Mueller-Hinton broth based assay.
Assay [4] concerns Enterococcus faecium. The assay is described as follows: Antibacterial activity against vancomycin-resistant Enterococcus faecium ATCC 700221 assessed as inhibition of bacterial growth by Mueller-Hinton broth based assay.

`CN1C(=O)[C@@H]2NC(=O)[C@@H]3NC(=O)[C@@H](c4ccc(O)cc4)NC(=O)[C@H](NC(=O)C(NCCO)c4ccc(O)cc4)Cc4c[nH]c5cc(ccc45)-c4cc3cc(c4O)Oc3ccc(cc3)C[C@H]1C(=O)N[C@@H](C(=O)OCCO)c1ccc(O)c(c1)Oc1ccc2cc1` (stereo partly drawn): the figures for the MIC in assay [1] and in assay [2] were 32 µg/mL (≈ 26.5 µM) and 16 µg/mL (≈ 13.2 µM), respectively. For the compound `CN1C(=O)[C@@H]2NC(=O)[C@@H]3NC(=O)[C@@H](c4ccc(O)cc4)NC(=O)[C@H](NC(=O)C(NCCS(=O)(=O)O)c4ccc(O)cc4)Cc4c[nH]c5cc(ccc45)-c4cc3cc(c4O)Oc3ccc(cc3)C[C@H]1C(=O)N[C@@H](C(=O)OCCS(=O)(=O)O)c1ccc(O)c(c1)Oc1ccc2cc1` (stereo partly drawn), the MIC in assay [1], in assay [3] and in assay [4] was over 128 µg/mL each time.

`CCCCCCCCNC(C(=O)N[C@@H]1Cc2c[nH]c3cc(ccc23)-c2cc3cc(c2O)Oc2ccc(cc2)C[C@H]2C(=O)N[C@@H](C(=O)O)c4ccc(O)c(c4)Oc4ccc(cc4)[C@@H](NC(=O)[C@@H]3NC(=O)[C@@H](c3ccc(O)cc3)NC1=O)C(=O)N2C)c1ccc(O)cc1` (stereo partly drawn): the MIC in assay [3] was 8 µg/mL (≈ 6.49 µM). On to `CN1C(=O)[C@@H]2NC(=O)[C@@H]3NC(=O)[C@@H](c4ccc(O)cc4)NC(=O)[C@H](NC(=O)C(NC(=O)OC(C)(C)C)c4ccc(O)cc4)Cc4c[nH]c5cc(ccc45)-c4cc3cc(c4O)Oc3ccc(cc3)C[C@H]1C(=O)N[C@@H](C(=O)O)c1ccc(O)c(c1)Oc1ccc2cc1` (stereo partly drawn), for which, in assay [4], the minimal inhibitory concentration (MIC) came out at 16 µg/mL (≈ 13.1 µM).

With `CCCCNC(C(=O)N[C@@H]1Cc2c[nH]c3cc(ccc23)-c2cc3cc(c2O)Oc2ccc(cc2)C[C@H]2C(=O)N[C@@H](C(=O)O)c4ccc(O)c(c4)Oc4ccc(cc4)[C@@H](NC(=O)[C@@H]3NC(=O)[C@@H](c3ccc(O)cc3)NC1=O)C(=O)N2C)c1ccc(O)cc1` (stereo partly drawn), the MIC in assay [1] came to 16 µg/mL (≈ 13.6 µM). With `CCCCCCCCCCCNC(C(=O)N[C@@H]1Cc2c[nH]c3cc(ccc23)-c2cc3cc(c2O)Oc2ccc(cc2)C[C@H]2C(=O)N[C@@H](C(=O)O)c4ccc(O)c(c4)Oc4ccc(cc4)[C@@H](NC(=O)[C@@H]3NC(=O)[C@@H](c3ccc(O)cc3)NC1=O)C(=O)N2C)c1ccc(O)cc1` (stereo partly drawn), the figures for the MIC in assay [1] and in assay [3] were 16 µg/mL (≈ 12.5 µM) and 4 µg/mL (≈ 3.14 µM), respectively. In the case of `CN(C)CCCNC(=O)[C@@H]1NC(=O)[C@@H]2Cc3ccc(cc3)Oc3cc4cc(c3O)-c3ccc5c(c[nH]c5c3)C[C@@H](NC(=O)C(N)c3ccc(O)cc3)C(=O)N[C@H](c3ccc(O)cc3)C(=O)N[C@H]4C(=O)N[C@@H](C(=O)N2C)c2ccc(cc2)Oc2cc1ccc2O` (stereo partly drawn), the MIC in assay [4] came out at 2 µg/mL (≈ 1.66 µM). Take `CN1C(=O)[C@@H]2NC(=O)[C@@H]3NC(=O)[C@@H](c4ccc(O)cc4)NC(=O)[C@H](NC(=O)Cc4ccc(O)cc4)Cc4c[nH]c5cc(ccc45)-c4cc3cc(c4O)Oc3ccc(cc3)C[C@H]1C(=O)N[C@@H](C(=O)NCCC[N+]1(C)CCCC1)c1ccc(O)c(c1)Oc1ccc2cc1`: the MIC is over 128 µg/mL in assay [1], 8 µg/mL in assay [4] and 1 µg/mL in assay [2]. For `CNCCNC(=O)[C@@H]1NC(=O)[C@@H]2Cc3ccc(cc3)Oc3cc4cc(c3O)-c3ccc5c(c[nH]c5c3)C[C@@H](NC(=O)C(N)c3ccc(O)cc3)C(=O)N[C@H](c3ccc(O)cc3)C(=O)N[C@H]4C(=O)N[C@@H](C(=O)N2C)c2ccc(cc2)Oc2cc1ccc2O` (stereo partly drawn), the minimum inhibitory concentration (MIC) in assay [3] stood at 4 µg/mL (≈ 3.4 µM); in assay [4] it was 1 µg/mL (≈ 0.849 µM); in assay [2] it was 0.5 µg/mL (≈ 0.425 µM).

As to `CN1C(=O)[C@@H]2NC(=O)[C@@H]3NC(=O)[C@@H](c4ccc(O)cc4)NC(=O)[C@H](NC(=O)C(NCCCCCCB(O)O)c4ccc(O)cc4)Cc4c[nH]c5cc(ccc45)-c4cc3cc(c4O)Oc3ccc(cc3)C[C@H]1C(=O)N[C@@H](C(=O)OCCCCCCB(O)O)c1ccc(O)c(c1)Oc1ccc2cc1` (stereo partly drawn), the MIC in assay [3] worked out at 64 µg/mL (≈ 46.5 µM).
